Active and inactive are the calls of the source. The calls are words filed in the database; no cut-off is given here.
Columns and labels:
NCI-H460 [1] = assay: Induction of apoptosis in human NCI-H460 cells assessed as early apoptotic cells at 50 uM measured after 48 hrs by Annexin V-FITC/PI staining method (reference value: 3.26%); type: functional
NCI-H1975 [2] = assay: Cytotoxicity against Glut1 knocked down human NCI-H1975 cells transfected with KD1 assessed as decrease in cell viability incubated for 72 hrs by MTT assay; type: functional, cell-based; conditions: NCI-H1975, 72 h
Summary of the method: (§1)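 Stable Glut-1 knockdown (KD1, KD2, vector KD V) or overexpression (OE, vector OE V) NCI-H1975 cells made by 12 h lentiviral infection, 72 h culture, then 14 days puromycin selection; Glut-1 confirmed by Western blot. Cells seeded at 4000/well overnight, dosed over a concentration range or DMSO for 72 h. MTT read at 570 nm; IC50 from ≥3 replicates.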

NCI-H460 [3] = assay: Induction of apoptosis in human NCI-H460 cells assessed as viable cells at 50 uM measured after 48 hrs by Annexin V-FITC/PI staining method (reference value: 86.7%); type: functional; conditions: read-out: Activity
[4] = Stability in NCI-H1975 tumor bearing nude mouse model plasma at 1 mg/kg, iv; type: ADME, organism-based; conditions: in vivo
NCI-H1975 [5] = assay: Cytotoxicity against human NCI-H1975 cells transfected with OE overexpressing Glut1assessed as decrease in cell viability incubated for 72 hrs by MTT assay; type: functional, cell-based; conditions: NCI-H1975, 72 h; summary of the method: as §1
NCI-H460 [6] = assay: Induction of apoptosis in human NCI-H460 cells assessed as early apoptotic cells at 20 uM measured after 48 hrs by Annexin V-FITC/PI staining method (reference value: 3.26%); type: functional
[7] = AUC (0 to 3 hrs) in NCI-H1975 tumor bearing nude mouse model serum at 1 mg/kg, iv; type: ADME, organism-based; parameters: time < 3 hr, dose 1 mg/kg, route iv
NCI-H1975 [8] = assay: Cytotoxicity against Glut1 knocked down human NCI-H1975 cells transfected with KD2 assessed as decrease in cell viability incubated for 72 hrs by MTT assay; type: functional, cell-based; conditions: NCI-H1975, 72 h; summary of the method: as §1
[9] = Toxicity in BALB/c nude mouse xenografted with human NCI-H1975 cells assessed as morphological changes in testis at 1 mg/kg administered ip, qd for 2 weeks; conditions: in vivo, 336 h
NCI-H1975 (Homo sapiens) = assay: Antineoplastic activity against human NCI-H1975 cells xenografted in BALB/c nude mouse assessed as tumor growth inhibition at 1 to 2 mg/kg, ip, qd for 2 weeks; conditions: dose 1-2 mg/kg
[10] = MRT (0 to 3 hrs) in NCI-H1975 tumor bearing nude mouse model serum at 1 mg/kg, iv; type: ADME, organism-based
[11] = Toxicity in BALB/c nude mouse xenografted with human NCI-H1975 cells assessed as degeneration of inter tube connective tissue at 2 mg/kg administered ip, qd for 2 weeks; conditions: in vivo, 336 h
NCI-H460 [12] = assay: Induction of apoptosis in human NCI-H460 cells assessed as late apoptotic cells at 20 uM measured after 48 hrs by Annexin V-FITC/PI staining method (reference value: 8.47%); type: functional
SW-620 = assay: Cytotoxicity against human SW-620 cells incubated for 72 hrs by MTT assay; type: functional, cell-based; conditions: SW-620, 72 h
Summary of the method: (§2)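 Cells seeded at 4000/well, incubated overnight, then exposed to a range of concentrations, or DMSO vehicle, for 72 h. MTT (5 mg/mL solution) added for 4 h and formazan dissolved in DMSO. Absorbance read at 570 nm, and IC50 derived from the curves. Tumor lines were grown in RPMI 1640; HUVEC, HaCaT and LO2 were grown in DMEM, each with 10% FBS at 37 °C and 5% CO2.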

[13] = Drug distribution in NCI-H1975 tumor bearing nude mouse model assessed as tumor to liver ratio of triptolide metabolite at 2 mg/kg, iv by LC-MS analysis; type: ADME, organism-based; conditions: in vivo
Summary of the method: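 NCI-H1975 xenograft mice, tumors about 500 mm3, 3 per group, fasted 12 h with water available. Given 2 mg/kg iv and sacrificed 1 h later. Heart, liver, lung, kidney and tumor weighed and flash-frozen. 1.0 g tissue homogenized in 2.0 mL saline, methanol-precipitated, reconstituted. Parent, triptolide succinate and triptolide measured by LC-MS; tumor/organ ratios calculated.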

[14] = Cytotoxicity against HUVEC transfected with OE V overexpressing Glut1assessed as decrease in cell viability incubated for 72 hrs by MTT assay; type: toxicity, cell-based; conditions: human, HUVEC cells transfected with OE V overexpressing Glut1
Summary of the method: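 HUVEC kept in DMEM with 10% FBS, made to overexpress Glut-1 (OE) or carry vector (OE V) by lentiviral infection and puromycin selection for 14 days, with Western blot check. Seeded at 4000 cells/well, treated over a concentration range or DMSO for 72 h, then MTT at 570 nm. IC50 taken from at least three replicates.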

NCI-H460 [15] = assay: Induction of mitochondrial membrane potential loss in human NCI-H460 cells by flow cytometric analysis; type: functional, cell-based
Summary of the method: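 Treated NCI-H460 cells suspended in 1% BSA DPBS and stained with TMRE (from a 1 mM stock) for 20 min in the dark. Cells then washed and resuspended in 1% BSA DPBS. Relative TMRE fluorescence intensity taken as the readout of membrane potential.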

HCT-116 = assay: Cytotoxicity against human HCT-116 cells incubated for 72 hrs by MTT assay; type: functional, cell-based; conditions: HCT-116, 72 h; summary of the method: as §2
NCI-H460 [16] = assay: Induction of apoptosis in human NCI-H460 cells assessed as viable cells at 1 uM measured after 48 hrs by Annexin V-FITC/PI staining method (reference value: 86.7%); type: functional; conditions: read-out: Activity
[17] = Cytotoxicity against human HaCaT cells incubated for 72 hrs by MTT assay; type: toxicity, cell-based; summary of the method: as §2
[18] = Toxicity in BALB/c nude mouse xenografted with human NCI-H1975 cells assessed as diarrhea at 1 to 2 mg/kg administered ip, qd for 2 weeks; conditions: in vivo, 336 h
[19] = Toxicity in BALB/c nude mouse xenografted with human NCI-H1975 cells assessed as reduction of cytoplasmic vacuoles at 2 mg/kg administered ip, qd for 2 weeks; conditions: in vivo, 336 h
NCI-H460 [20] = assay: Induction of apoptosis in human NCI-H460 cells assessed as necrotic cells at 20 uM measured after 48 hrs by Annexin V-FITC/PI staining method (reference value: 1.62%); type: functional
[21] = Cytotoxicity against HUVEC incubated for 72 hrs by MTT assay; type: toxicity, cell-based; conditions: human, HUVEC cells; summary of the method: as §2
[22] = Toxicity in BALB/c nude mouse xenografted with human NCI-H1975 cells assessed as morphological change in liver at 1 to 2 mg/kg administered ip, qd for 2 weeks; conditions: in vivo, 336 h
NCI-H460 [23] = assay: Down regulation of RNA polymerase II in human NCI-H460 cells measured after 48 hrs by Western blotting analysis; type: functional, cell-based
Summary of the method: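 NCI-H460 cells treated for 48 h, harvested by trypsinization and lysed on ice in NP-40 buffer (50 mmol/L Tris pH 8.0, 150 mmol/L NaCl, 1% NP-40). Protein quantified by BCA and resolved by SDS-PAGE. Blots probed for RNA Pol II (1:1000), with GAPDH as loading control, and detected by chemiluminescence.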

Stability [4]: Unstable
AUC(0-t) at 3 h [7]: 83.6 µM·h
MRT last [10]: 33.6 min
Ratio [13]: 9.3
SMILES: CC(C)[C@]12O[C@H]1[C@@H]1O[C@]13[C@]1(O[C@H]1C[C@H]1C4=C(CC[C@@]13C)C(=O)OC4)[C@@H]2OC(=O)CCC(=O)O[C@H]1C(O)O[C@H](CO)[C@@H](O)[C@@H]1O (stereo partly specified)
Activity (NCI-H460 [1]): 50.2%
IC50 (NCI-H1975 [2]): 7.01 µM
viability at 50 µM (NCI-H460 [3]): 22.7%
IC50 (NCI-H1975 [5]): 2.44 µM
Activity (NCI-H460 [6]): 35.1%
IC50 (NCI-H1975 [8]): 11.6 µM
Activity [9]: Non-Toxic
Activity (NCI-H1975 (Homo sapiens)): Active
Activity [11]: Toxic
Activity (NCI-H460 [12]): 27.4%
IC50 (SW-620): 1.73 µM
IC50 at 72 h [14]: 9.22 µM
Activity (NCI-H460 [15]): Active
IC50 (HCT-116): 1.95 µM
viability at 1 µM (NCI-H460 [16]): 84.6%
IC50 at 72 h [17]: 6.54 µM
Activity [18]: Non-Toxic
Activity [19]: Toxic
Activity (NCI-H460 [20]): 4.89%
IC50 at 72 h [21]: 8.55 µM
Activity [22]: Non-Toxic
Activity (NCI-H460 [23]): Active

From ChEMBL document CHEMBL5104115, “Design, synthesis of novel triptolide-glucose conjugates targeting glucose Transporter-1 and their selective antitumor effect” (Eur J Med Chem, 2022)
